Experimental data published in ChEMBL document CHEMBL5058577, “EUbOPEN Chemogenomics Library 2 (Multiplex)” (2022).

Tested on: U2OS
Assay: Multiplex assay against U2OS
Format: toxicity, cell-based
Conditions: human
In short: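 Phenotypes for tubulin, mitochondrial mass and membrane permeability are expressed as per cents of healthy-nucleus cells. Cells were stained live at seeding with Hoechst33342, BioTracker Green Microtubule Cytoskeleton Dye, MitoTracker Red and Annexin V Alexa Fluor 680, then imaged after compound addition on a CQ1 microscope at 37°C and 5% CO2. Machine-learning gating in CellPathfinder separated Hoechst high-intensity objects from normal cells, divided normal cells by nuclear state (healthy, pyknosed, fragmented) and divided pyknosed cells into mitotic or apoptotic.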

[1] = 12 h, 1 µM, compound concentration 1 uM, replicate 1
[2] = 12 h, 1 µM, compound concentration 1 uM, replicate 2
[3] = 12 h, 10 µM, compound concentration 10 uM, replicate 1
[4] = 12 h, 10 µM, compound concentration 10 uM, replicate 2
[5] = 24 h, 1 µM, compound concentration 1 uM, replicate 1
[6] = 24 h, 1 µM, compound concentration 1 uM, replicate 2
[7] = 24 h, 10 µM, compound concentration 10 uM, replicate 1
[8] = 24 h, 10 µM, compound concentration 10 uM, replicate 2
[9] = 48 h, 1 µM, compound concentration 1 uM, replicate 1
[10] = 48 h, 1 µM, compound concentration 1 uM, replicate 2
[11] = 48 h, 10 µM, compound concentration 10 uM, replicate 1
[12] = 48 h, 10 µM, compound concentration 10 uM, replicate 2

Cc1nn(C)c2nc(NNC(=O)Nc3cc(Cl)nc(Cl)c3)cc(C(C)C)c12
Population Apoptotic (%) [1]: 76%
Population Fragmented Nuclei (%) [1]: 23%
Population Healthy Nuclei (%) [1]: 66%
Population Hoechst High Intensity Objects (%) [1]: 1%
Population Membrane Permeable-Phenotype (%) [1]: 5%
Population Mitochondria Different-Phenotype (%) [1]: 3%
Population Mitotic Cells (%) [1]: 24%
Population Normal (%) [1]: 98%
Population Pyknosed Nuclei (%) [1]: 9%
Population Tubulin-Different-Phenotype (%) [1]: 2%
Total Cell Count [1]: 268
Population Apoptotic (%) [2]: 72%
Population Fragmented Nuclei (%) [2]: 14%
Population Healthy Nuclei (%) [2]: 76%
Population Hoechst High Intensity Objects (%) [2]: 2%
Population Membrane Permeable-Phenotype (%) [2]: 10%
Population Mitochondria Different-Phenotype (%) [2]: 7%
Population Mitotic Cells (%) [2]: 27%
Population Normal (%) [2]: 97%
Population Pyknosed Nuclei (%) [2]: 8%
Population Tubulin-Different-Phenotype (%) [2]: 7%
Total Cell Count [2]: 131
Population Apoptotic (%) [3]: 77%
Population Fragmented Nuclei (%) [3]: 21%
Population Healthy Nuclei (%) [3]: 56%
Population Hoechst High Intensity Objects (%) [3]: 7%
Population Membrane Permeable-Phenotype (%) [3]: 75%
Population Mitochondria Different-Phenotype (%) [3]: 46%
Population Mitotic Cells (%) [3]: 22%
Population Normal (%) [3]: 92%
Population Pyknosed Nuclei (%) [3]: 21%
Population Tubulin-Different-Phenotype (%) [3]: 80%
Total Cell Count [3]: 222
Population Apoptotic (%) [4]: 47%
Population Fragmented Nuclei (%) [4]: 15%
Population Healthy Nuclei (%) [4]: 63%
Population Hoechst High Intensity Objects (%) [4]: 4%
Population Membrane Permeable-Phenotype (%) [4]: 57%
Population Mitochondria Different-Phenotype (%) [4]: 63%
Population Mitotic Cells (%) [4]: 52%
Population Normal (%) [4]: 95%
Population Tubulin-Different-Phenotype (%) [4]: 77%
Total Cell Count [4]: 104
Population Apoptotic (%) [5]: 80%
Population Fragmented Nuclei (%) [5]: 20%
Population Healthy Nuclei (%) [5]: 71%
Population Hoechst High Intensity Objects (%) [5]: 0%
Population Membrane Permeable-Phenotype (%) [5]: 4%
Population Mitochondria Different-Phenotype (%) [5]: 2%
Population Mitotic Cells (%) [5]: 19%
Population Normal (%) [5]: 99%
Population Pyknosed Nuclei (%) [5]: 8%
Population Tubulin-Different-Phenotype (%) [5]: 1%
Total Cell Count [5]: 328
Population Apoptotic (%) [6]: 93%
Population Fragmented Nuclei (%) [6]: 17%
Population Healthy Nuclei (%) [6]: 73%
Population Hoechst High Intensity Objects (%) [6]: 2%
Population Membrane Permeable-Phenotype (%) [6]: 9%
Population Mitochondria Different-Phenotype (%) [6]: 4%
Population Mitotic Cells (%) [6]: 6%
Population Normal (%) [6]: 97%
Population Pyknosed Nuclei (%) [6]: 9%
Population Tubulin-Different-Phenotype (%) [6]: 4%
Total Cell Count [6]: 168
Population Apoptotic (%) [7]: 78%
Population Fragmented Nuclei (%) [7]: 19%
Population Healthy Nuclei (%) [7]: 49%
Population Hoechst High Intensity Objects (%) [7]: 5%
Population Membrane Permeable-Phenotype (%) [7]: 69%
Population Mitochondria Different-Phenotype (%) [7]: 58%
Population Mitotic Cells (%) [7]: 21%
Population Normal (%) [7]: 94%
Population Pyknosed Nuclei (%) [7]: 31%
Population Tubulin-Different-Phenotype (%) [7]: 77%
Total Cell Count [7]: 218
Population Apoptotic (%) [8]: 69%
Population Fragmented Nuclei (%) [8]: 16%
Population Healthy Nuclei (%) [8]: 61%
Population Hoechst High Intensity Objects (%) [8]: 2%
Population Membrane Permeable-Phenotype (%) [8]: 42%
Population Mitochondria Different-Phenotype (%) [8]: 51%
Population Mitotic Cells (%) [8]: 30%
Population Normal (%) [8]: 97%
Population Pyknosed Nuclei (%) [8]: 21%
Population Tubulin-Different-Phenotype (%) [8]: 57%
Total Cell Count [8]: 110
Population Apoptotic (%) [9]: 88%
Population Fragmented Nuclei (%) [9]: 17%
Population Healthy Nuclei (%) [9]: 75%
Population Hoechst High Intensity Objects (%) [9]: 2%
Population Membrane Permeable-Phenotype (%) [9]: 4%
Population Mitochondria Different-Phenotype (%) [9]: 3%
Population Mitotic Cells (%) [9]: 11%
Population Normal (%) [9]: 97%
Population Pyknosed Nuclei (%) [9]: 7%
Population Tubulin-Different-Phenotype (%) [9]: 2%
Total Cell Count [9]: 504
Population Apoptotic (%) [10]: 86%
Population Fragmented Nuclei (%) [10]: 21%
Population Healthy Nuclei (%) [10]: 65%
Population Hoechst High Intensity Objects (%) [10]: 1%
Population Membrane Permeable-Phenotype (%) [10]: 8%
Population Mitochondria Different-Phenotype (%) [10]: 4%
Population Mitotic Cells (%) [10]: 13%
Population Normal (%) [10]: 98%
Population Pyknosed Nuclei (%) [10]: 12%
Population Tubulin-Different-Phenotype (%) [10]: 5%
Total Cell Count [10]: 247
Population Apoptotic (%) [11]: 83%
Population Fragmented Nuclei (%) [11]: 24%
Population Healthy Nuclei (%) [11]: 43%
Population Hoechst High Intensity Objects (%) [11]: 9%
Population Membrane Permeable-Phenotype (%) [11]: 51%
Population Mitochondria Different-Phenotype (%) [11]: 46%
Population Mitotic Cells (%) [11]: 16%
Population Normal (%) [11]: 90%
Population Pyknosed Nuclei (%) [11]: 32%
Population Tubulin-Different-Phenotype (%) [11]: 49%
Total Cell Count [11]: 244
Population Apoptotic (%) [12]: 80%
Population Healthy Nuclei (%) [12]: 48%
Population Hoechst High Intensity Objects (%) [12]: 6%
Population Mitochondria Different-Phenotype (%) [12]: 63%
Population Mitotic Cells (%) [12]: 20%
Population Normal (%) [12]: 93%
Population Pyknosed Nuclei (%) [12]: 27%
Population Tubulin-Different-Phenotype (%) [12]: 57%
Total Cell Count [12]: 115

COc1cc(OC2CCN(C(C)=O)CC2)ccc1C(=O)N1CCC(N2C(=O)OCc3ccccc32)CC1
Population Apoptotic (%) [1]: 50%
Population Fragmented Nuclei (%) [1]: 22%
Population Healthy Nuclei (%) [1]: 67%
Population Hoechst High Intensity Objects (%) [1]: 0%
Population Membrane Permeable-Phenotype (%) [1]: 5%
Population Mitochondria Different-Phenotype (%) [1]: 3%
Population Mitotic Cells (%) [1]: 50%
Population Normal (%) [1]: 99%
Population Pyknosed Nuclei (%) [1]: 9%
Population Tubulin-Different-Phenotype (%) [1]: 3%
Total Cell Count [1]: 233
Population Apoptotic (%) [2]: 66%
Population Fragmented Nuclei (%) [2]: 20%
Population Healthy Nuclei (%) [2]: 69%
Population Membrane Permeable-Phenotype (%) [2]: 11%
Population Mitochondria Different-Phenotype (%) [2]: 7%
Population Mitotic Cells (%) [2]: 33%
Population Tubulin-Different-Phenotype (%) [2]: 8%
Total Cell Count [2]: 130
Population Apoptotic (%) [3]: 72%
Population Fragmented Nuclei (%) [3]: 23%
Population Healthy Nuclei (%) [3]: 62%
Population Hoechst High Intensity Objects (%) [3]: 6%
Population Membrane Permeable-Phenotype (%) [3]: 18%
Population Mitochondria Different-Phenotype (%) [3]: 6%
Population Mitotic Cells (%) [3]: 27%
Population Normal (%) [3]: 93%
Population Pyknosed Nuclei (%) [3]: 13%
Population Tubulin-Different-Phenotype (%) [3]: 12%
Total Cell Count [3]: 228
Population Apoptotic (%) [4]: 87%
Population Fragmented Nuclei (%) [4]: 13%
Population Healthy Nuclei (%) [4]: 77%
Population Hoechst High Intensity Objects (%) [4]: 1%
Population Membrane Permeable-Phenotype (%) [4]: 21%
Population Mitochondria Different-Phenotype (%) [4]: 10%
Population Mitotic Cells (%) [4]: 12%
Population Normal (%) [4]: 98%
Population Pyknosed Nuclei (%) [4]: 9%
Population Tubulin-Different-Phenotype (%) [4]: 13%
Total Cell Count [4]: 85
Population Apoptotic (%) [5]: 82%
Population Fragmented Nuclei (%) [5]: 20%
Population Healthy Nuclei (%) [5]: 71%
Population Hoechst High Intensity Objects (%) [5]: 1%
Population Membrane Permeable-Phenotype (%) [5]: 3%
Population Mitochondria Different-Phenotype (%) [5]: 2%
Population Mitotic Cells (%) [5]: 17%
Population Normal (%) [5]: 98%
Population Pyknosed Nuclei (%) [5]: 8%
Population Tubulin-Different-Phenotype (%) [5]: 2%
Total Cell Count [5]: 288
Population Apoptotic (%) [6]: 76%
Population Fragmented Nuclei (%) [6]: 22%
Population Healthy Nuclei (%) [6]: 68%
Population Membrane Permeable-Phenotype (%) [6]: 7%
Population Mitochondria Different-Phenotype (%) [6]: 5%
Population Mitotic Cells (%) [6]: 23%
Population Tubulin-Different-Phenotype (%) [6]: 3%
Total Cell Count [6]: 163
Population Apoptotic (%) [7]: 81%
Population Fragmented Nuclei (%) [7]: 21%
Population Healthy Nuclei (%) [7]: 60%
Population Hoechst High Intensity Objects (%) [7]: 5%
Population Membrane Permeable-Phenotype (%) [7]: 9%
Population Mitochondria Different-Phenotype (%) [7]: 9%
Population Mitotic Cells (%) [7]: 18%
Population Normal (%) [7]: 94%
Population Pyknosed Nuclei (%) [7]: 18%
Population Tubulin-Different-Phenotype (%) [7]: 4%
Total Cell Count [7]: 250
Population Apoptotic (%) [8]: 71%
Population Fragmented Nuclei (%) [8]: 12%
Population Healthy Nuclei (%) [8]: 80%
Population Hoechst High Intensity Objects (%) [8]: 2%
Population Membrane Permeable-Phenotype (%) [8]: 10%
Population Mitochondria Different-Phenotype (%) [8]: 3%
Population Mitotic Cells (%) [8]: 28%
Population Normal (%) [8]: 97%
Population Pyknosed Nuclei (%) [8]: 7%
Population Tubulin-Different-Phenotype (%) [8]: 6%
Total Cell Count [8]: 99
Population Apoptotic (%) [9]: 80%
Population Fragmented Nuclei (%) [9]: 17%
Population Healthy Nuclei (%) [9]: 77%
Population Hoechst High Intensity Objects (%) [9]: 3%
Population Membrane Permeable-Phenotype (%) [9]: 3%
Population Mitochondria Different-Phenotype (%) [9]: 1%
Population Mitotic Cells (%) [9]: 19%
Population Normal (%) [9]: 96%
Population Pyknosed Nuclei (%) [9]: 5%
Population Tubulin-Different-Phenotype (%) [9]: 2%
Total Cell Count [9]: 388
Population Apoptotic (%) [10]: 65%
Population Fragmented Nuclei (%) [10]: 23%
Population Healthy Nuclei (%) [10]: 66%
Population Membrane Permeable-Phenotype (%) [10]: 10%
Population Mitochondria Different-Phenotype (%) [10]: 5%
Population Mitotic Cells (%) [10]: 35%
Population Pyknosed Nuclei (%) [10]: 9%
Population Tubulin-Different-Phenotype (%) [10]: 4%
Total Cell Count [10]: 213
Population Apoptotic (%) [11]: 81%
Population Fragmented Nuclei (%) [11]: 19%
Population Healthy Nuclei (%) [11]: 66%
Population Hoechst High Intensity Objects (%) [11]: 5%
Population Membrane Permeable-Phenotype (%) [11]: 5%
Population Mitochondria Different-Phenotype (%) [11]: 4%
Population Mitotic Cells (%) [11]: 18%
Population Normal (%) [11]: 95%
Population Pyknosed Nuclei (%) [11]: 14%
Population Tubulin-Different-Phenotype (%) [11]: 3%
Total Cell Count [11]: 320
Population Apoptotic (%) [12]: 100%
Population Fragmented Nuclei (%) [12]: 17%
Population Healthy Nuclei (%) [12]: 78%
Population Hoechst High Intensity Objects (%) [12]: 1%
Population Membrane Permeable-Phenotype (%) [12]: 14%
Population Mitochondria Different-Phenotype (%) [12]: 6%
Population Mitotic Cells (%) [12]: 0%
Population Normal (%) [12]: 98%
Population Pyknosed Nuclei (%) [12]: 3%
Population Tubulin-Different-Phenotype (%) [12]: 8%
Total Cell Count [12]: 130
